Results on 167 variants are retold here after the RNAGym collection of RNA variant scans (doi:10.1126/science.aae0568).

B1: tRNA (parent)
chain: GUUCCGUUGGCGUAAUGGUAACGCGUCUCCCUCCUAAGGAGAAGACUGCGGGUUCGAGUCCCGUACGGAACG

Fewer inactive variants are shown than the library holds.

The variants in the data set derive from B1. Kind of data set: yeast fitness relative to wild type (ratio to wild type); higher = fitter; tRNA-Arg(CCU), competitive growth, 37 C, YPD. An outline of the steps:
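Gene amplicons from the start population and from each of six end populations were read by 100-nucleotide paired-end sequencing. Those end populations came from pooled Saccharomyces cerevisiae strains carrying tRNA-Arg(CCU) gene variants at the native locus, competed in YPD at 37°C for 24 hours. Fitness relative to wild type was worked out from changes in genotype frequencies. Genotypes needed ≥ 100 starting reads, and estimates < 0.5 were set to 0.5.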
As for C4U C5G U16C C24G A42U A43G, the yeast fitness is not above 0.5.

Consider C4U A21G G52A, for which the yeast fitness was not above 0.5.

As to C4U C33G A36G G67A G68C, the yeast fitness came out at 0.604.

With C4U C11G C66A, the yeast fitness was not above 0.5.

With C4U C11G A45U C49U C61G, the yeast fitness is not above 0.5.

For the variant C4U A36G G44C A69U, the yeast fitness was 0.635.

In the case of C4U A45G G51A G67A, the yeast fitness is not above 0.5.

Consider C4U C24G G58C, for which the yeast fitness is not above 0.5.

With C4U C30A U35C, the yeast fitness was found to be 0.77.

Regarding C4U C5A U13A C31U C34U, the yeast fitness was determined as 0.544.

Take C4U C22U C31U C60G: the yeast fitness worked out at 0.545.

As to C4U C31U C61U G68C, the yeast fitness was not above 0.5.

For C4U A57C C62U, the yeast fitness came out at 0.601.

Consider C4U A36C G48A, for which the yeast fitness is 0.71.

Take C4U C33G C34G G51C U54C: the yeast fitness is 0.561.

C4U C11U A15G C34U: the yeast fitness is not above 0.5.

Consider C4U A43C C62U, for which the yeast fitness is 0.965.

C4U C11G C34U C60A: the yeast fitness was not above 0.5.

C4U C5A A21G A43U C46U G51C C55U A65C: the yeast fitness was not above 0.5.

On to C4U C24G U26A U28G U47C, for which the yeast fitness was not above 0.5.

C4U C30A C49U: the yeast fitness was 0.825.

As to C4U C5G G48C, the yeast fitness was 0.655.

Take C4U C33A G68A: the yeast fitness was not above 0.5.

For C4U A57G C61U, the yeast fitness was 0.675.

With C4U A20U C27G C30G A43G A65C G68C, the yeast fitness was 0.639.

With C4U C24A U59A, the yeast fitness was found to be 0.65.

Turning to C4U C30A U53C A70G, the yeast fitness was not above 0.5.

Regarding C4U C11G C55U G58A, the yeast fitness was not above 0.5.

For the variant C4U C22U C31U A57U, the yeast fitness is not above 0.5.

For C4U A20C U47A A65U, the yeast fitness is not above 0.5.

For C4U C5A C60G, the yeast fitness was not above 0.5.

C4U C11U G25C G41A G58C: the yeast fitness is not above 0.5.

With C4U A42G A65U, the yeast fitness was 0.611.

For the variant C4U C11G C49U C61A, the yeast fitness is not above 0.5.

Consider C4U C11G G18C U47A A69U, for which the yeast fitness came to 0.699.

As to C4U C5G U16C C24G A42C, the yeast fitness turned out to be 0.504.

Regarding C4U C22U C24G A37G, the yeast fitness was not above 0.5.

C4U C5G A37C G58A C62U: the yeast fitness is not above 0.5.

On to C4U C29G A37C C46G, for which the yeast fitness is not above 0.5.

C4U A36G A69C: the yeast fitness stood at 0.8.

With C4U C31U A37C C66U A69U, the yeast fitness was not above 0.5.

In the case of C4U C11A G12A G48A G67A, the yeast fitness is not above 0.5.

For C4U A21C C27U G63A A65G, the yeast fitness is not above 0.5.

Take C4U A36U: the yeast fitness amounted to 0.82.

Take C4U A36G: the yeast fitness was determined as 1.02.

C4U C27U C29G A42C: the yeast fitness is not above 0.5.

Take C4U C11A U26G G50C: the yeast fitness worked out at 0.536.

With C4U A20C C49U C61A, the yeast fitness was not above 0.5.

On to C4U A40C A70G, for which the yeast fitness was not above 0.5.

On to C4U A42G A69C, for which the yeast fitness amounted to 0.636.

As for C4U A20G U28C C31U G50C C55G U59C C60U G67U, the yeast fitness was not above 0.5.

In the case of C4U C29U C30G, the yeast fitness was not above 0.5.

On to C4U C31U G67C, for which the yeast fitness was determined as 0.598.

As to C4U C31U A43G C61A G63A A65U C66G, the yeast fitness came to 0.575.

For the variant C4U C31G A42C C66U, the yeast fitness is not above 0.5.

Regarding C4U C24A C31A A40U A42C C49A, the yeast fitness is not above 0.5.

C4U C22U C34A: the yeast fitness was 0.548.

Consider C4U C24U U28C C30A, for which the yeast fitness came out at 0.636.

Regarding C4U A42C G63C, the yeast fitness was 0.522.

Consider C4U C30A C60G, for which the yeast fitness came out at 0.6.

Take C4U A37U: the yeast fitness is 0.676.

Regarding C4U C24A C60A, the yeast fitness worked out at 0.724.

Regarding C4U C30A U64C, the yeast fitness came out at 0.92.

In the case of C4U A21C C24U G38A G63C, the yeast fitness was not above 0.5.

Regarding C4U A21C C24U G38A, the yeast fitness is not above 0.5.

For C4U A36G G39A G67A, the yeast fitness is not above 0.5.

Regarding C4U C11G C30G, the yeast fitness is not above 0.5.

On to C4U A36C A45C, for which the yeast fitness was not above 0.5.

Consider C4U A40G C60G, for which the yeast fitness came to 0.544.

Turning to C4U C30A U54C, the yeast fitness is 0.739.

Regarding C4U C22G C60G, the yeast fitness is not above 0.5.

With C4U C5G C34U U54A G67U, the yeast fitness is not above 0.5.

As to C4U A21G C46A A70U, the yeast fitness came to 0.76.

C4U C24U A36C G63C C66G: the yeast fitness is not above 0.5.

For the variant C4U C5U C27G C31G, the yeast fitness was not above 0.5.

Turning to C4U A36C U54C, the yeast fitness was not above 0.5.

As to C4U C29A G52C C55A C61A G68U, the yeast fitness is not above 0.5.

On to C4U A45U A69C, for which the yeast fitness came out at 0.79.

C4U A45U A69U: the yeast fitness amounted to 0.827.

Regarding C4U A20C C34U C55U, the yeast fitness worked out at 0.532.

Consider C4U C11G C24A C29U, for which the yeast fitness was not above 0.5.

With C4U C11G C29A, the yeast fitness came to 0.597.

On to C4U C29A C31G A42C A45U A65C, for which the yeast fitness is not above 0.5.

In the case of C4U C30A A70G, the yeast fitness amounted to 0.769.

Turning to C4U C30A A70U, the yeast fitness is 0.799.

As for C4U A37G A45U, the yeast fitness turned out to be 0.707.

With C4U C27G A45C C55U, the yeast fitness came out at 0.559.

Turning to C4U C30A A45U, the yeast fitness was 0.77.

Turning to C4U A43U C55G G67A, the yeast fitness worked out at 0.804.

For the variant C4U A21G G52A G63A, the yeast fitness is not above 0.5.

In the case of C4U A42C A69U, the yeast fitness stood at 0.633.

Consider C4U A37G C46U, for which the yeast fitness was found to be 0.54.

On to C4U A21G U32A A40C C46A C62U G67A, for which the yeast fitness was not above 0.5.

Turning to C4U C11A A42G G48C G63U G67A, the yeast fitness was not above 0.5.

Regarding C4U C11G A42G C49U A70U, the yeast fitness was not above 0.5.

Regarding C4U C27G A43U C55G, the yeast fitness was not above 0.5.

For C4U C24U A43G, the yeast fitness was 0.555.

With C4U C22G U54A, the yeast fitness came out at 0.558.

On to C4U C34A G56A C60G, for which the yeast fitness was not above 0.5.

Take C4U C30A C46G C49U: the yeast fitness was determined as 0.57.

As to C4U C11G A45U C61G, the yeast fitness was 0.518.

On to C4U C11U A15G, for which the yeast fitness is 0.713.

With C4U A37U A70C, the yeast fitness is 0.676.

In the case of C4U C24G G50A, the yeast fitness was not above 0.5.

As for C4U C27G G63A, the yeast fitness was not above 0.5.

As to C4U C5G C29G C31G A37C A57G C66A, the yeast fitness was not above 0.5.

Regarding C4U A37C C49U C60G, the yeast fitness is not above 0.5.

Turning to C4U A65C G68A, the yeast fitness amounted to 1.03.

Regarding C4U C30G C46U G52A A65C, the yeast fitness is not above 0.5.

Consider C4U A36C C46U, for which the yeast fitness was not above 0.5.

As for C4U C5A C33U C66U, the yeast fitness is not above 0.5.

With C4U C11A C29U C49A, the yeast fitness is not above 0.5.

On to C4U C22G G50C, for which the yeast fitness was 0.533.

As for C4U A21U U35C G50C, the yeast fitness is not above 0.5.

Take C4U C34G C66A: the yeast fitness worked out at 0.562.

Take C4U A20C G51C A57G: the yeast fitness is not above 0.5.

On to C4U C5G, for which the yeast fitness was determined as 0.95.

Consider C4U C30G A36U A70C, for which the yeast fitness was not above 0.5.

As to C4U C11G C30G U47C, the yeast fitness was not above 0.5.

As to C4U C30A G67C, the yeast fitness is 0.731.

Take C4U C30A G39C: the yeast fitness was determined as 0.598.

Turning to C4U A21C C22A C60U, the yeast fitness is not above 0.5.

As to C4U A20U G50A G52A C60U C61G, the yeast fitness was not above 0.5.

As to C4U A20U A40U, the yeast fitness was 0.646.

Turning to C4U A65C A70G, the yeast fitness turned out to be 0.75.

For C4U A21G C46A G67A, the yeast fitness was 0.63.

On to C4U A57C G58A, for which the yeast fitness worked out at 0.58.

In the case of C4U A42U C61A A65C, the yeast fitness is not above 0.5.

Consider C4U C29U A43U, for which the yeast fitness was 0.756.

For C4U C5U G12A A21C C27U, the yeast fitness is not above 0.5.

Regarding C4U C31U A37U, the yeast fitness amounted to 0.617.

Consider C4U C24A U47G, for which the yeast fitness was not above 0.5.

Take C4U A45C C60G A69G: the yeast fitness was not above 0.5.

As for C4U C29U C62U U64C A65U, the yeast fitness was not above 0.5.

With C4U A37C G50C, the yeast fitness was not above 0.5.

In the case of C4U C29A G41A, the yeast fitness was not above 0.5.

As to C4U A42U C49G, the yeast fitness was determined as 0.543.

Consider C4U A45U C66U, for which the yeast fitness is 0.656.

Regarding C4U C31U A69C, the yeast fitness stood at 0.669.

On to C4U C24U A36C C49U, for which the yeast fitness is not above 0.5.

Turning to C4U C30U A69U, the yeast fitness is 0.736.

For the variant C4U C22U C31U, the yeast fitness is 0.645.

With C4U A20G C27A G52A, the yeast fitness was not above 0.5.

As to C4U C24U G56A C60A, the yeast fitness is not above 0.5.

C4U C34A: the yeast fitness came to 0.846.

On to C4U C5G G10A C24U A36C G56A, for which the yeast fitness was 0.651.

Take C4U A36C C49U G58A: the yeast fitness was determined as 0.612.

On to C4U C22U G25A C31U C60G A70G, for which the yeast fitness was not above 0.5.

C4U C33A C61U: the yeast fitness came to 0.597.

Consider C4U C22U C31A U32C A43U, for which the yeast fitness was not above 0.5.

As to C4U C29A C31G A42C A45U G51C, the yeast fitness is not above 0.5.

Consider C4U A20G A45U C61U C62G A69C, for which the yeast fitness is 0.602.

C4U C30G G51C G56U A65G: the yeast fitness was not above 0.5.

C4U C11A U28A C31U G51C: the yeast fitness was found to be 0.622.

As to C4U C30U C31G C62U, the yeast fitness worked out at 0.766.

Consider C4U A69C, for which the yeast fitness was found to be 1.02.

In the case of C4U A69U, the yeast fitness is 1.02.

As for C4U C31A A36G G44C, the yeast fitness was 0.59.

On to C4U C11A A70G, for which the yeast fitness is not above 0.5.

For C4U C5U G48A G51C, the yeast fitness was not above 0.5.

Turning to C4U C5G A15U C22G C30U U53G G58A U59A, the yeast fitness was determined as 0.603.

For the variant C4U C5A A36U G39C A65C, the yeast fitness is not above 0.5.

With C4U C11G C29U U35C, the yeast fitness was not above 0.5.

Consider C4U C24U C66U A70C, for which the yeast fitness stood at 0.51.

In the case of C4U C11G G41A, the yeast fitness was not above 0.5.

In the case of C4U C27U G56A, the yeast fitness turned out to be 0.694.

Take C4U A20G C24U: the yeast fitness was 0.624.
